Here are results for 5 compounds from ChEMBL document CHEMBL1123090, “Inhibition of liver alcohol dehydrogenase and ethanol metabolism by 3-substituted thiolane 1-oxides” (J Med Chem, 1985).

Molecules are shown by their SMILES.

The target of data set [1] is Alcohol dehydrogenase (Equus caballus) (UniProt P00327+P00328). Nature of the data set: In vitro inhibitory constant against horse liver alcohol dehydrogenase was determined.
For data set [2], the system named is Alcohol dehydrogenase (Macaca mulatta). Put plainly: In vitro inhibitory constant against monkey liver alcohol dehydrogenase was determined. As to conditions: Cercopithecidae.
For data set [3], the species on record is Rattus norvegicus. Nature of the data set: The Kii was determined with varied concentrations of inhibitor and ethanol by determining blood alcohol concentration in rats. In kind it is functional. An outline of the steps:
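Fed male Sprague-Dawley rats (175–280 g) given inhibitor ip at 0–1.0 mmol/kg in saline, then 10 min later ethanol 19.6 mmol/kg ip. Tail blood ethanol measured over time by GC with tert-butyl alcohol internal standard. Initial elimination rate taken from tangent after 60-min absorption phase; Kii by nonlinear fit.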

A short description of data set [4]: Compound dose that causes 50% toxicity in mice was determined. In kind it is organism-based. As to conditions: mouse, in vivo. In outline: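 Fed male Swiss-Webster mice (16–20 g) given ip injections of sulfoxide solutions at 0.1–10 M (the concentration of the injected solution), at 0.1 mL/10 g body weight.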
Data set [5] is described as follows: In vitro inhibitory constant against rat liver alcohol dehydrogenase was determined. An outline of the steps:
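Enzymes partially purified from liver (DEAE-cellulose, then AMP-agarose affinity), all steps 0–5 °C. Ethanol varied 0.4–2 mM, 0.5 mM NAD+, 83 mM potassium phosphate pH 7.3 with 40 mM KCl, 37 °C. At least three inhibitor levels; 32 initial velocities by A340. Kii from uncompetitive fit; one or two experiments.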

Turning to `CCCCC1CC[S+]([O-])C1` (centres undefined), the Kii in data set [1] was determined as 0.63 µM; in data set [2] it was 2.3 µM; in data set [3], 11 µmol/kg; in data set [5], 1.1 µM. In data set [4], this compound returned a median lethal dose (LD50) of 1400 µmol/kg.

With `CC1CC[S+]([O-])C1` (centres undefined), the Kii in data set [1] is 7.5 µM; in data set [2], 460 µM; in data set [3], 64 µmol/kg; in data set [5], 19 µM. Besides, the LD50 in data set [4] came to 1300 µmol/kg.

Turning to `[O-][S+]1CCCC1` [TETRAMETHYLENE SULFOXIDE], the Kii is 1600 µM in data set [2], 340 µmol/kg in data set [3] and 130 µM in data set [5]. The LD50 in data set [4] worked out at 45000 µmol/kg.

In the case of `CCCCCCC1CC[S+]([O-])C1` (centres undefined), the Kii in data set [1] was determined as 0.19 µM; in data set [2] it was 0.35 µM; in data set [3], 65 µmol/kg; in data set [5] it was 0.13 µM. In addition, the LD50 in data set [4] stood at 770 µmol/kg.

For the compound `[O-][S+]1CCC(c2ccccc2)C1` (centres undefined), the Kii in data set [1] amounted to 0.36 µM; in data set [2], 1.5 µM; in data set [3], 87 µmol/kg; in data set [5], 1.1 µM. Besides, the LD50 in data set [4] turned out to be 4000 µmol/kg.
